Laboratory results: publication PMC3172365 (Biochemistry, 2011)

Target: T1, E. coli MutL (Escherichia coli, UniProt P23367)
T1 sequence (P23367 1-615): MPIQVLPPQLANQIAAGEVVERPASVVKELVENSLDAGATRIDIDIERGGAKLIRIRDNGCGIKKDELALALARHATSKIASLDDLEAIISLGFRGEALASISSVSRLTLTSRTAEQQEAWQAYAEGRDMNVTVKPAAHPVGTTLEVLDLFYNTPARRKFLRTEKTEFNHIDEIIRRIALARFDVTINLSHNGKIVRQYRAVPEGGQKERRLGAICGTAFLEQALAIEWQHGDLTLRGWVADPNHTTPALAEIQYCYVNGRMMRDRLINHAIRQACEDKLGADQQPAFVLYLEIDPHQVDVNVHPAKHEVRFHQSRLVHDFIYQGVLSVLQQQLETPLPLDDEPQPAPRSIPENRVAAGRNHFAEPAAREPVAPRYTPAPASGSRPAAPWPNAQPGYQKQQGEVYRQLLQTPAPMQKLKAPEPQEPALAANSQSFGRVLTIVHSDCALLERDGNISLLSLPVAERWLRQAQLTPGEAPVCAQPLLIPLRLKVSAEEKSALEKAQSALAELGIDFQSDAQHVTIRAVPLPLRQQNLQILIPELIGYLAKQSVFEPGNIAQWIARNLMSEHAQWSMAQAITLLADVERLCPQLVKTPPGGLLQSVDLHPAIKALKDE
Experiment: analytical sedimentation velocity titration
Assay type: binding
Method in brief: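 Sedimentation velocity at 42,000 rpm and 25°C with purified MutL dialyzed into Buffer M (50 mM potassium phosphate pH 7.4, 50 mM KCl, 0.1 mM EDTA, 1 mM 2-mercaptoethanol) and filtered. Loading was 0.25–3.94 µM monomer, alone or with 1 mM MgCl2 + 35 µM AMPPNP (scanned 230/280 nm), or 1.75 µM dimer with varied AMPPNP (scanned 292 nm). Scans every 2.5 min gave c(s) distributions and weight-average s20,w.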

`Nc1ncnc2c1ncn2[C@@H]1O[C@H](COP(=O)(O)OP(=O)(O)NP(=O)(O)O)[C@@H](O)[C@H]1O` [AMPPNP] gave a Kd of 25.6 µM.
